Data published in ChEMBL document CHEMBL1154340, “Biphenyls from Berberis koreana” (J Nat Prod, 2009).

Tests used:
A549 = assay: Cytotoxicity against human A549 cells by SRB assay; type: functional, cell-based
SK-OV-3 = assay: Cytotoxicity against human SKOV3 cells by SRB assay; type: functional, cell-based
SK-MEL-2 = assay: Cytotoxicity against human SK-MEL-2 cells by SRB assay; type: functional, cell-based
HCT-15 = assay: Cytotoxicity against human HCT15 cells by SRB assay; type: functional, cell-based
BV-2 = assay: Antiinflammatory activity in mouse BV2 cells assessed as effect on LPS-stimulated nitrite accumulation after 24 hrs by Griess reagent method; type: functional, cell-based; conditions: BV-2, 24 h
Outline: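 Nitrite, the stable NO oxidation product, measured in culture supernatant by Griess reaction: 50 µL supernatant mixed with equal volume of reagent (1% sulfanilamide, 0.1% N-1-naphthylethylenediamine dihydrochloride in 5% phosphoric acid). Absorbance at 540 nm read after 10 min. Sodium nitrite standard used for quantitation. L-NMMA served as positive control. IC50 values reported.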

[1] = Cytotoxicity against mouse BV2 cells by MTT assay; type: cell-based; conditions: bv-2
Outline: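 Viability of the same cultures determined by MTT (3-[4,5-dimethylthiazol-2-yl]-2,5-diphenyltetrazolium bromide) assay.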

| IC50 (BV-2) [µM] | Structure (SMILES) | IC50 (A549) [µM] | IC50 (SK-OV-3) [µM] | IC50 (SK-MEL-2) [µM] | IC50 (HCT-15) [µM] | Activity [1] |
| --- | --- | --- | --- | --- | --- | --- |
|  | COc1cc(OC)cc(-c2ccccc2)c1 | > 10 | > 10 | > 10 | > 10 |  |
|  | COc1cc(O)cc(-c2ccccc2)c1 | > 10 | > 10 | > 10 | > 10 |  |
|  | COc1cc2c(oc3cc(O)ccc32)c(OC)c1O | > 10 | > 10 | > 10 | > 10 |  |
|  | COc1cc(-c2ccccc2)cc(OC)c1O [AUCUPARIN] | > 10 | > 10 | > 10 | > 10 |  |
|  | COc1cc(OC)cc(-c2ccc(O)cc2)c1 | > 10 | > 10 | > 10 | > 10 |  |
| 33 | COc1ccc2c(oc3c(OC)c(OC)c(O)cc32)c1O | > 10 | > 10 | > 10 | > 10 |  |
|  | COc1cc2c(oc3ccccc32)c(OC)c1O [ERIOBOFURAN] | > 10 | > 10 | > 10 | > 10 |  |
|  | COc1cc(-c2ccccc2)cc(Oc2c(OC)cc([C@@H](O)[C@H](O)CO)cc2OC)c1O [BERBEKORIN A] | 8.2 |  | 4.4 | 7 | Toxic |
|  | COc1cc(-c2ccccc2)cc(O)c1O | > 10 | > 10 | > 10 | > 10 |  |
| 32.1 | COc1cc(OC)cc(-c2ccccc2O)c1 | > 10 | > 10 | > 10 | > 10 |  |
| 21.9 | COc1cc(-c2ccccc2)cc(OC)c1OC [METHOXY AUCUPARIN] | > 10 | > 10 | > 10 | > 10 |  |
|  | COc1cc(-c2ccccc2O)cc(OC)c1O | > 10 | > 10 | > 10 | > 10 |  |
| 50.6 | COc1cc(-c2ccccc2O)cc(OC)c1OC | > 10 | > 10 | > 10 | > 10 |  |
|  | COc1cc2c(oc3cccc(O)c32)c(OC)c1O | > 10 | > 10 | > 10 | > 10 |  |
